# Assay results of several laboratories.
# Compare with care: the assays were run in different laboratories.
# CDK9: Cyclin-dependent kinase 9 (CDK9, Homo sapiens, UniProt P50750)
# CDK9 with cyclin T1: Cyclin-dependent kinase 9, with cyclin T1 (CDK9, Homo sapiens, UniProt P50750)
Structure (SMILES),target,read-out,action,technique,tested at,measurement,value
Nc1ncc(-c2nc(N3CCOCC3)nc(N3CCOCC3)n2)c(C(F)F)n1,CDK9,binding,,competition with immobilised ligand,10 µM,remaining binding,99%
N#CC1(c2ccccn2)CCN(Cc2cc(C(=O)O)c(=O)n3ccccc23)CC1,CDK9,cell-free assay,,competition with immobilised ligand,1 µM,remaining binding,99%
Cn1cc(-c2cccc(N3CCc4c(sc5c4CC(C)(C)C5)C3=O)c2CO)cc(Nc2ccncn2)c1=O,CDK9 with cyclin T1,enzyme activity,inhibitor,,1 µM,inhibition,11%
COc1ncccc1-c1cnn2ccc(N3CCN(C(=O)OC(C)C)CC3)nc12,CDK9,binding,,competition with immobilised ligand,1 µM,remaining binding,93%
C#Cc1n[nH]c2c(-c3cn(C(C)c4ccccn4)c(=O)[nH]c3=O)cc(F)cc12 (centres unmarked),CDK9 with cyclin T1,enzyme activity,inhibitor,,1 µM,inhibition,20.9%
O=c1[nH]c2ccccc2n1C1CCN(Cc2ccc(-c3[nH]c4cc5ncnc5cc4nc3-c3ccccc3)cc2)CC1,"Cyclin-dependent kinase 9, with cyclin K (CDK9, Homo sapiens, UniProt P50750)",cell-free assay,,,0.5 µM,remaining signal,108%
Cc1nn(C)cc1-c1nc2c(N3CCN(Cc4ccc(Cl)cc4)CC3)c(Cl)cnc2[nH]1,CDK9,binding,,competition with immobilised ligand,1 µM,remaining binding,100%
Cn1cncc1[C@](O)(COc1ccc(C#N)cc1-c1ccc(OC(F)(F)F)cc1)c1ccc(C#N)cc1,CDK9,cell-free assay,,competition with immobilised ligand,1 µM,remaining binding,100%
